Measurements taken from ChEMBL document CHEMBL1121660, “Haloacetamido analogues of 2-amino-2-deoxy-D-mannose. Syntheses and effects on tumor-bearing mice” (J Med Chem, 1981).

Experiments:
[1] = Compound was tested for lethal dose administered in single dose intraperitoneally that killed 50% of the animals; format: ADME, organism-based; settings: mouse, in vivo, ip
L1210 [2] = experiment: Compound was tested for concentration that inhibited thymidine incorporation in vitro by 50%; format: functional, cell-based, Mus musculus
Procedure, shortened: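 Ascites L1210 cells from DBA/2 passage hosts (harvested 5 days after ip implant of 10⁶ cells), washed in 0.85% NaCl and suspended at 2 × 10⁷/mL in RPMI-1640. Exposed 1 h at 37 °C in RPMI-1640 with 10% FBS; tetra-O-acetates added from ethanol solution, free sugars dissolved directly in medium. Cells washed and plated, then pulsed with [³H]thymidine (1.0 μCi/well) for 15 h. TCA-washed cells counted by scintillation. Ethanol-matched controls. IC50 reported as mean ± SE (≥3 determinations) or range (2).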

L1210 [3] = experiment: Percent of control (thymidine incorporation in vitro) at 2.5 mM in L1210 leukemia cells in vitro of B6D2F1 mice; format: functional, Mus musculus
Mus musculus [4] = experiment: In vivo chemotherapy of Ehrlich tumor in B6D2F1 mice at a dose of 3.7 (mmol/kg)/day expressed as number days after tumor challenge; format: functional
Mus musculus [5] = experiment: In vivo chemotherapy of Ehrlich tumor in B6D2F1 mice at a dose of 3.7 (mmol/kg)/day was expressed as number of survivors on 60-day/number of treated; 1/5; format: functional
Mus musculus [6] = experiment: In vivo chemotherapy of Ehrlich tumor in B6D2F1 mice at a dose of 2.5 (mmol/kg)/day was expressed as number of survivors on 60-day/number of treated; 5/8; format: functional
Mus musculus [7] = experiment: In vivo chemotherapy of Ehrlich tumor in B6D2F1 mice at a dose of 3.2 (mmol/kg)/day expressed as number days after tumor challenge; format: functional
Mus musculus [8] = experiment: In vivo chemotherapy of Ehrlich tumor in B6D2F1 mice at a dose of 2.5 (mmol/kg)/day was expressed as number of survivors on 60-day/number of treated; 3/8; format: functional
Mus musculus [9] = experiment: In vivo chemotherapy of Ehrlich tumor in B6D2F1 mice at a dose of 3.2 (mmol/kg)/day was expressed as number of survivors on 60-day/number of treated;2/4; format: functional
Mus musculus [10] = experiment: In vivo chemotherapy of Ehrlich tumor in B6D2F1 mice at a dose of 0.42 (mmol/kg)/day was expressed as number of survivors on 60-day/number of treated; 0/5; format: functional
Mus musculus [11] = experiment: In vivo chemotherapy of Ehrlich tumor in B6D2F1 mice at a dose of 0.12 (mmol/kg)/day expressed as number days after tumor challenge; format: functional
Mus musculus [12] = experiment: In vivo chemotherapy of Ehrlich tumor in B6D2F1 mice at a dose of 0.35 (mmol/kg)/day expressed as number days after tumor challenge; format: functional
Mus musculus [13] = experiment: In vivo chemotherapy of Ehrlich tumor in B6D2F1 mice at a dose of 0.71 (mmol/kg)/day was expressed as number of survivors on 60-day/number of treated; 8/8; format: functional
Mus musculus [14] = experiment: In vivo chemotherapy of Ehrlich tumor in B6D2F1 mice at a dose of 0.71 (mmol/kg)/day was expressed as number of survivors on 60-day/number of treated; 1/8; format: functional
Mus musculus [15] = experiment: In vivo chemotherapy of Ehrlich tumor in B6D2F1 mice at a dose of 0.71 (mmol/kg)/day was expressed as number of survivors on 60-day/number of treated; 4/8; format: functional
Mus musculus [16] = experiment: In vivo chemotherapy of Ehrlich tumor in B6D2F1 mice at a dose of 0.19 (mmol/kg)/day expressed as 60-day survivors (number of survivors/number of treated); 1/8; format: functional
Mus musculus [17] = experiment: In vivo chemotherapy of Ehrlich tumor in B6D2F1 mice at a dose of […] (mmol/kg)/day expressed as number days after tumor challenge; format: functional
Mus musculus [18] = experiment: In vivo chemotherapy of Ehrlich tumor in B6D2F1 mice at a dose of 0.22 (mmol/kg)/day expressed as number days after tumor challenge; format: functional
Mus musculus [19] = experiment: In vivo chemotherapy of Ehrlich tumor in B6D2F1 mice at a dose of 0.13 (mmol/kg)/day was expressed as number of survivors on 60-day/number of treated; 3/8; format: functional
Mus musculus [20] = experiment: In vivo chemotherapy of Ehrlich tumor in B6D2F1 mice at a dose of 0.13 (mmol/kg)/day expressed as number days after tumor challenge; format: functional
Mus musculus [21] = experiment: In vivo chemotherapy of Ehrlich tumor in B6D2F1 mice at a dose of 0.19 (mmol/kg)/day was expressed as number of survivors on 60-day/number of treated; 1/8; format: functional
Mus musculus [22] = experiment: In vivo chemotherapy of Ehrlich tumor in B6D2F1 mice at a dose of 0.22 (mmol/kg)/day was expressed as number of survivors on 60-day/number of treated; 4/4
Mus musculus [23] = experiment: In vivo chemotherapy of Ehrlich tumor in B6D2F1 mice at a dose of 0.42 (mmol/kg)/day was expressed as number of survivors on 60-day/number of treated;0/8; format: functional
Mus musculus [24] = experiment: In vivo chemotherapy of Ehrlich tumor in B6D2F1 mice at a dose of 0.42 (mmol/kg)/day expressed as number days after tumor challenge; format: functional

CC(=O)OCC1OC(OC(C)=O)C(NC(=O)CBr)C(OC(C)=O)C1OC(C)=O (stereo in doubt; form 1)
LD50 [1]: 240 µmol/kg

CC(=O)OCC1OC(OC(C)=O)C(NC(=O)CCl)C(OC(C)=O)C1OC(C)=O (stereo in doubt; form 1)
IC50 (L1210 [2]; l1210): 220 µM

O=C(CBr)NC1C(O)OC(CO)C(O)C1O (stereo in doubt; form 2)
Thymidine incorporation (% of control) (L1210 [3]): 68%

O=C(CCl)NC1C(O)OC(CO)C(O)C1O (stereo in doubt; form 3)
Thymidine incorporation (% of control) (L1210 [3]): 97%

O=C(CBr)NC1C(O)OC(CO)C(O)C1O (stereo in doubt; form 3)
Thymidine incorporation (% of control) (L1210 [3]): 95%

O=C(CCl)NC1C(O)OC(CO)C(O)C1O (stereo in doubt; form 2)
Days (Mus musculus [4]): 4
Survivors (Mus musculus [5]): 1

CC(=O)OCC1OC(OC(C)=O)C(NC(=O)CF)C(OC(C)=O)C1OC(C)=O (stereo in doubt; form 2)
IC50 (L1210 [2]; Mus musculus, L1210): > 1000 µM

O=C(CBr)NC1C(O)OC(CO)C(O)C1O (stereo in doubt; form 1)
Thymidine incorporation (% of control) (L1210 [3]): 79%
Survivors (Mus musculus [6]): 5
Days (Mus musculus [7]): 4
Survivors (Mus musculus [8]): 3
Survivors (Mus musculus [9]): 2
LD50 [1]: > 3200 µmol/kg

O=C(CCl)NC1C(O)OC(CO)C(O)C1O (stereo in doubt; form 1)
Thymidine incorporation (% of control) (L1210 [3]): 51%

CC(=O)OCC1OC(OC(C)=O)C(NC(=O)CF)C(OC(C)=O)C1OC(C)=O (stereo in doubt; form 3)
Survivors (Mus musculus [10]): 0
Days (Mus musculus [11]): 1

CC(=O)OCC1OC(OC(C)=O)C(NC(=O)CCl)C(OC(C)=O)C1OC(C)=O (stereo in doubt; form 2)
IC50 (L1210 [2]; l1210): 425 µM

CC(=O)OCC1OC(OC(C)=O)C(NC(=O)CBr)C(OC(C)=O)C1OC(C)=O (stereo in doubt; form 2)
IC50 (L1210 [2]; l1210): 6.5 µM

CC(=O)OCC1OC(OC(C)=O)C(NC(=O)CCl)C(OC(C)=O)C1OC(C)=O (stereo in doubt; form 3)
IC50 (L1210 [2]; l1210): 143 µM
Days (Mus musculus [12]): 3
Survivors (Mus musculus [13]): 8
Survivors (Mus musculus [14]): 1
Survivors (Mus musculus [15]): 4
LD50 [1]: 1600 µmol/kg

CC(=O)OCC1OC(OC(C)=O)C(NC(=O)CBr)C(OC(C)=O)C1OC(C)=O (stereo in doubt; form 3)
IC50 (L1210 [2]; Mus musculus, L1210): 9.4 µM
Survivors (Mus musculus [16]): 1
Days (Mus musculus [17]): 3
Days (Mus musculus [18]): 1
Survivors (Mus musculus [19]): 3
Days (Mus musculus [20]): 1
Survivors (Mus musculus [21]): 1
Survivors (Mus musculus [22]): 4

O=C(CF)NC1C(O)OC(CO)C(O)C1O (stereo in doubt; form 1)
Thymidine incorporation (% of control) (L1210 [3]): 93%
Survivors (Mus musculus [23]): 0
Days (Mus musculus [24]): 2
